Compound activity deposited in PubChem BioAssay by several laboratories.
Rows were chosen to be rich in hits. Some 2.1% of all compounds tested hit in one or more screens of this group.
zVAD death inh – blocks zVAD induced death of L929 cells. AID 1377. viability rescue, % at 10 µM. actives 0.38% (n = 220,000). L929 zVAD necroptosis rescue, ATP luminescence, 24 h; with zVAD 60 µM;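 active means activation, scaled between plate controls, above about 75%, limit read from the data; inactive means activation under that limit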;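 further: 0% = zVAD with DMSO and 100% = DMSO alone without zVAD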
TNF death inh – TNF-alpha cell death inhibition in Jurkat FADD-/- cells | Jurkat FADD-/- TNF necroptosis rescue, ATP luminescence, 24 h; 0 = TNF only, 100 = no-TNF cells | activation (protection from cell death), % at 10 µM | actives 0.068% (n = 220,000);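 active means activation, meaning protection from cell death, of at least 50% relative to plate controls; inactive means activation below 50%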;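 further: necroptosis triggered by 40 ng/mL TNF-alpha added together with compound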
STAT3 act-1 – activators of IL-6 induced STAT3 signaling. U3A cells, IL-6 STAT3-luciferase reporter, luminescence; 100% = signal with IL-6 EC80 alone. activation (% of control), % at 5.6 µM. actives 0.91% (n = 190,000). AID 871;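 active means activation above the screen-wide mean of compound activation plus 3 SD, cut at about 130% in these data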;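 further: 0% = background luminescence of wells with medium and substrate only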
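Test system: STAT3-luciferase reporter U3A cells; Detection: reporter luminescence signal; Times: 1 h compound pre-exposure, 6 h IL-6 stimulation, 37 °C; Benchmarks: IL-6-only high control; Also added: IL-6 stimulus at 33 ng/mL final.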
STAT1 inh – STAT1 signaling inhibition | NIH 3T3 STAT1-luciferase reporter, IFN-gamma, luminescence | inhibition, % at 5.5 µM | actives 0.35% (n = 200,000) | AID 920;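 active means inhibition above a set limit, the mean inhibition across all tested compounds plus 3 SD, cut at about 34% in these data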;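 further: 0% = IFN-gamma with DMSO and 100% = IFN-gamma with 300 µM nifuroxazide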
STAT3 inh – inhibitors of IL-6 induced STAT3 signaling; actives 0.89% (n = 190,000); inhibition, % at 5.5 µM; U3A cells, IL-6 STAT3-luciferase reporter, luminescence; host cell line lacks STAT1;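 active means inhibition above the mean inhibition across all screened compounds plus 3 SD, cut at about 44% in these data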;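 further: 0% = DMSO only wells and 100% = 100 µM nifuroxazide control wells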
STAT3 act-2 – STAT3 activation, confirmation assay; shares compounds with STAT3 act-1; U3A STAT3-luciferase reporter, IL-6 potentiation, luminescence; U3A cells lack STAT1; 100 means same as IL-6 alone; potentiation (% of control), % at 5.7 µM; actives 64% (n = 1,200); AID 1267;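 active means percent activation of the STAT3 luciferase reporter above a set limit taken from the earlier primary screen, cut at about 130% in these data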;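 further: 0% = background signal of medium plus substrate and 100% = median of IL-6 with DMSO wells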
NFkB act 2 – counter-screen for STAT3 activators: NF-kappaB activation | shares compounds with STAT3 act-1 | human cells, NF-kappaB reporter activation | activation (% of control), % at 5.7 µM | actives 11% (n = 1,200) | AID 1309; in the data active means activation above about 120%;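 further: reporter induced by TNF-alpha stimulation; 100% = median of stimulated DMSO wells and 0% = no signal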
STAT1 act STAT3c – counter-screen for STAT3 activators: STAT1 activation. actives 13% (n = 1,200). shares compounds with STAT3 act-1. NIH 3T3 STAT1-luciferase reporter, IFN-gamma, luminescence. activation (% of control), % at 5.7 µM;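 active means activation above the solvent-only control well mean plus 3 SD, set per screening run, cut at about 120% in these data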;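 further: 100% = IFN-gamma with DMSO median signal so 100% means no change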
Starred values were filed as active, the others as inactive; i = inactive; · = no result shown.

SMILES	zVAD death inh	TNF death inh	STAT3 act-1	STAT1 inh	STAT3 inh	STAT3 act-2	NFkB act 2	STAT1 act STAT3c
C=CCOC(=O)Nc1c(C(=O)OC)[nH]c2ccccc12	0	-5	148*	15	-45	150*	105	93
COc1ccc(C2C(C(=O)c3ccco3)=C(O)C(=O)N2CCOCCO)cc1OC (centres undefined)	1	-4	105	14	-6	·	·	·
CC(C)(CO)N=Cc1c(O)[nH]c2ccccc12	0	-1	142*	5	-42	137*	106	99
COc1ccc(S(=O)(=O)N2Cc3ccccc3CC2C(=O)Nc2nccs2)cc1 (centres undefined)	0	0	140*	-23	-46	110	112	120
CCOC(=O)COc1ccc2ccccc2c1/C=C/[N+](=O)[O-]	0	1	91	-2	8	·	·	·
c1ccc2c(c1)CCN(c1nc3ccccc3n3cnnc13)C2	1	-4	132	2	-34	·	·	·
O=C(Nc1ccc(OCC(=O)N2CCOCC2)cc1)Nc1cccc(Cl)c1	71	2	105	0	-4	·	·	·
O=C1C(Cl)=C(N2CCCCC2)C(=O)N1Cc1ccccc1	0	1	97	3	6	·	·	·
Fc1cccc2sc(Nc3nc4ccccc4s3)nc12	1	3	177*	-24	-92	210*	129*	156*
CCOC(=O)C/C(C)=N/NC(=O)c1cccs1	0	0	111	-31	-9	·	·	·
O=C(CN1CCSCC1)c1c[nH]c2ccccc12	1	0	125	14	-21	·	·	·
CCc1ccc(/C=C/C(=O)c2cc(Br)ccc(=O)c2O)cc1	-1	-8	150*	2	-60	136*	107	91
Cc1ccc(C)n1NC(=O)c1ccccc1O	1	-1	153*	1	-55	151*	105	97
Cc1ccc(C(=O)N2CCN3C(=O)c4ccccc4C23c2ccc(Cl)cc2)cc1 (centres undefined)	-1	-11	559*	22	i	487*	126*	77
CCO[C@H]1OC(C(N)=O)=C[C@@H](c2ccc(Br)cc2)[C@@H]1CCCO	1	-1	·	0	·	·	·	·
S=C(N/N=C1\CCc2ccccc21)NC1CCCCC1	-1	-4	137*	-20	-42	164*	135*	122*
O=C(Nc1ccc(Cl)cc1)N1CCN(c2ccccc2)CC1	0	1	87	-7	18	·	·	·
CS(=O)(=O)N(CC(=O)NCc1cccnc1)Cc1ccc(Cl)cc1	0	-2	105	0	-6	·	·	·
COc1ccccc1CNc1ccc2nnc(CCNC(=O)c3ccccc3)n2n1	1	0	105	18	-4	·	·	·
Oc1ccc(Br)cc1-c1cc(-c2ccco2)[nH]n1	1	-6	136*	-1	-35	128	107	116
Cc1ccc(-n2nc(C)c3c(-c4cccs4)c(C#N)c(N)nc32)cc1	0	0	144*	7	-47	124	99	103
Oc1ccccc1-c1cc(-c2ccco2)[nH]n1	12	-1	132	-3	-30	·	·	·
CC1(C)CC(=O)C(C=NCCN2CCOCC2)=C(O)C1	0	0	98	9	6	·	·	·
Cc1ccc2ncccc2c1NC(=S)NC(=O)c1ccccc1	1	0	137*	15	-35	146*	110	100
CSc1nsc(/C=C/Nc2ccc(C)cc2)c1C#N	1	-1	137*	0	-45	136*	105	108
Cc1ccc[n+](C(C)C(=O)c2ccc(-c3ccccc3)cc2)c1 (centres undefined)	1	-4	95	11	4	·	·	·
